T cruzi inh = inhibitors of intracellular T. cruzi growth, primary screen, luminescence, NIH3T3 host cells; T. cruzi beta-gal in NIH3T3, 90 h; inhibition, % (concentration not given with the values); 1.4% of 300,000 active;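 active means mean inhibition across valid replicates above about 55%, limit read from the data; inconclusive means mean below that limit but half or more replicates reach it; inactive means mean below it, under half of replicates reach it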;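 further: signal also drops with host cell toxicity which is not excluded here; higher percent means less beta-gal luminescence so fewer parasites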
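System – NIH/3T3 host cells with β-galactosidase reporter T. cruzi · Doses – single 50 nL compound addition per well in DMSO · Reagent – 5000 T. cruzi trypomastigotes/well · Medium – Low-serum DMEM with 2% FBS · Timing – ≥90 h infection period, 3 h prior cell attachment · Evaluation – parasite load inhibition, % · Technique – GalScreen luminescence, 60 min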
CSC inhib = cancer stem cell viability inhibitors, primary screen, luminescence; cancer stem cell-like cells viability; inhibition, % at 7.5 µM; 1.1% of 300,000 active; in the data active means inhibition above about 75%; inconclusive means no clear call, values can overlap the other calls; tested in HMLE shEcad cells
Mdm2 MdmX PPI = inhibitors of human Mdm2-MdmX association, primary screen, cell-based, luminescence, split luciferase, SaOS-2, uHTS. Protein Mdm4 (Homo sapiens) + E3 ubiquitin-protein ligase Mdm2 (Homo sapiens), …. SaOS-2 split-luciferase Mdm2/MdmX complementation. inhibition, % at 8 µM. 3% of 330,000 active;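 active means inhibition of at least 50% at 8 µM in the primary screen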
Beta apoptosis = inhibitors of cytokine-induced beta cell apoptosis, primary screen, luminescence. protection from apoptosis, % (concentration not given with the values). 0.8% of 300,000 active. AID 435005, 2010. INS-1E cytokine-induced death, ATP luminescence, 48 h; percent of positive-control rescue, neutral wells zero;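 active means Every replicate reaches about 75%, or at least half do and their mean reaches it too, limit read from the data; inconclusive means At least half of replicates reach the limit but their mean does not; inactive means Under half of replicates reach the limit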;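 further: higher means more ATP so stronger rescue from cytokine killing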
Calb FLC = C. albicans growth inhibition with fluconazole, primary screen, CaCi-2 strain, Alamar Blue fluorescence; C. albicans CaCi-2 + fluconazole, 48 h; AID 1979, 2009; 0.57% of 300,000 active; growth inhibition, % (no concentration beside the values);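 active means growth inhibition above about 58% in most replicates, limit read from the data, passing the limit was not always enough; inconclusive means exactly half the replicates above a set limit; inactive means most replicates below a set limit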;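 further: all wells also contain fluconazole at 8 µg/ml as a sub-toxic cotreatment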
SKKanGAS inh = S. pyogenes SKKanGAS growth inhibitors in kanamycin, primary screen, streptokinase expression inhibitor project, SKKanGAS strain, BacTiter-Glo luminescence; 1.3% of 300,000 active; inhibition, % at 7.5 µM; 6 h;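 active means mean replicate score, as percent of positive control median, at least 50; inconclusive means mean below 50 but one replicate at or above 50; inactive means mean and every replicate below 50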;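 further: strain carries kanamycin resistance gene driven by streptokinase promoter and grows in 40 µg/ml kanamycin; loss of luminescence reflects streptokinase promoter inhibition or plain growth inhibition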
A number is an active result; i = inactive; ? = inconclusive; nt = no result shown; + = active, no number. Hits are enriched below; roughly 5.7% of the tested compounds scored in any of these assays.

SMILES	T cruzi inh	CSC inhib	Mdm2 MdmX PPI	Beta apoptosis	Calb FLC	SKKanGAS inh
COc1ccc(CCN2CCCC(CN(C)C(=O)c3ccoc3C)C2)cc1 (stereo unspecified)	i	i	i	i	i	i
COc1ccc(Cc2noc(CN3CCN(C4CCc5ccccc5C4)CC3)n2)cc1OC (stereo unspecified)	57.2	i	i	nt	i	i
COC(=O)/C(=C1/Oc2ccc(C(C)(C)C)cc2S1)C(F)(F)F	i	i	i	i	i	i
COc1cc(CN2CCC(n3nccc3NC(=O)c3ccccc3OC)CC2)ccc1F	i	i	i	i	i	i
COc1cc(OC)cc(N(C(=O)C2COc3ccccc3O2)C(C(=O)NC2CCCCC2)c2ccc(O)cc2)c1 (stereo unspecified)	i	i	i	nt	90	i
CCOC(=O)c1sc2nc3c(SCC(=O)O)cc(C(=O)c4ccccc4O)cn3c(=O)c2c1C	i	i	i	i	i	i
COc1cccc(NC(=O)Cc2csc(NC(=O)Nc3ccccc3OC)n2)c1	i	i	i	nt	i	i
Cc1cccc(Cn2cnc3c(nnn3Cc3ccc(Cl)cc3)c2=O)c1	i	i	i	i	i	i
Cc1ccc(F)c([C@H]2[C@@H]3C=CCC[C@@]3(C)C(=O)N2Cc2ccccc2)c1	i	i	i	i	i	i
CCOC(=O)c1c(C)[nH]c(C(=O)NCC(c2ccco2)N2CCCCC2)c1C (stereo unspecified)	nt	i	i	i	nt	nt
Cc1cccc(NC(=O)c2ccc(COc3ccc(Cl)cc3Cl)o2)n1	i	104.0	i	i	i	i
C[C@H]1CN([C@@H](C)CO)C(=O)c2cc(NC(=O)NC3CCCCC3)ccc2O[C@H]1CN(C)C(=O)Nc1ccc(C(F)(F)F)cc1	nt	nt	i	i	nt	nt
Fc1cccc(Cc2noc(CN3CCCN(C4Cc5ccccc5C4)CC3)n2)c1	56.5	i	i	i	i	i
C(=C\c1nc(N2CCCCCC2)c2ccccc2n1)/c1ccccc1	i	79.0	i	109.1	i	i
COc1ccc(CCNC(=S)NCc2ccc(Cl)c(Cl)c2)cc1OC	60	i	i	i	i	i
O=C1N/C(=N\c2ccccn2)SC1Cc1ccc(Cl)cc1 (stereo unspecified)	i	i	i	i	i	50.1
O=C(CSc1nnc(COc2ccc(Cl)cc2)o1)N1c2ccccc2CCc2ccccc21	66.2	i	i	i	i	i
Cc1cccc(/C=N/NC(=O)c2ccccc2OCc2cccc(Br)c2)n1	i	nt	i	i	i	61
CCOC(=O)c1c(CSc2ccc(C)cc2)n(C)c2cc(Br)c(O)c(CN(C)C)c12	i	97.2	i	i	i	i
COc1cc(/C=N/Nc2ccc(C(=O)O)cc2)cc(OC)c1OC	i	i	i	i	i	i
COCC(=O)Nc1nc2n(n1)C(c1ccc(Cl)cc1)CC(c1ccc(OC)cc1)N2 (stereo unspecified)	i	i	i	i	i	i
CCOc1ccc(C(=O)NC(=S)Nc2ccc(NC(=O)CC)cc2)cc1[N+](=O)[O-]	i	i	i	i	i	53
COCc1nnc(NC(=O)c2ccc(S(=O)(=O)N(C)C3CCCCC3)cc2)o1	i	i	i	i	i	61.7
COc1cccc(-c2c(-c3cc(OC)cc(OC)c3)n(C)c3ccc(-c4ccc(OC)nc4)cc23)c1	nt	i	i	i	nt	nt
CCCCCCCNC(=O)c1cc(-c2ccncc2)nc2ccccc12	57.4	i	i	i	i	i
SMILES	T cruzi inh	CSC inhib	Mdm2 MdmX PPI	Beta apoptosis	Calb FLC	SKKanGAS inh
CSCCC(NS(=O)(=O)c1ccccc1)C(=O)Nc1nccs1 (stereo unspecified)	nt	nt	i	nt	nt	nt
CCOC(=O)Nc1ccc(OCc2nnc3c4ccccc4c(C)nn23)cc1	i	i	i	i	i	94
COc1ccc(-c2c(-c3cc(OC)cc(OC)c3)n(C)c3ccc(-c4ccc(SC)cc4)cc23)cc1	nt	i	i	i	nt	nt
CCOc1ccccc1NS(=O)(=O)c1ccc2oc(=O)ccc2c1	i	i	i	i	i	i
CCc1n[nH]c(=S)n1/N=C/c1cc(OC)cc([N+](=O)[O-])c1O	67.8	i	i	i	i	i
CCOC(=O)c1ccc(S(=O)(=O)NNc2ccc(C(F)(F)F)cn2)cc1	nt	i	i	i	nt	nt
CCOC(=O)C1CCN(C(=O)C(C)Sc2nnc3ccccn23)CC1 (stereo unspecified)	nt	i	i	i	nt	nt
COc1ccc(OC)c(NC(=O)Nc2ccc3c(c2)OCO3)c1	i	i	i	i	i	i
COc1ccc(NC(=S)NN(C)C(=S)Nc2ccc(OC)cc2)cc1	i	123	i	i	i	i
CC1(c2ccccc2)NC(=O)N(CC(=O)N2CCN(S(=O)(=O)c3c(F)cccc3F)CC2)C1=O (stereo unspecified)	nt	i	i	i	nt	nt
CCOC(=O)c1c(C)[nH]c(C)c1C(=O)COC(=O)C1CC(=O)N(CCc2ccccc2)C1 (stereo unspecified)	nt	i	i	i	nt	nt
Oc1ccc(Cn2ccnc2)c2cccnc12	i	nt	i	i	i	i
C/C(=N\NC(=S)Nc1cccc(C)c1)c1cc2ccccc2o1	i	i	i	i	i	67
C/C(N)=C(/C#N)C(=O)CSc1nc2cc(Cl)ccc2c(=O)n1-c1ccc(C)cc1	i	nt	i	i	i	i
CN(C)CCCN(C(=O)c1cc2ccccc2oc1=O)c1nc2c(F)cccc2s1	56	nt	i	i	i	i
O=c1cc(N2CCCCC2)c(-c2ccccc2)nn1Cc1ccccc1	i	105	i	i	nt	nt
Cc1ccc2nc(SCC(=O)NCCCN3CCCC3=O)[nH]c2c1	nt	i	i	i	nt	nt
O=C(NCc1ccccc1)c1cccc(COc2ccc3c(c2)CCC3)c1	i	i	i	i	i	i
COc1cc2c(cc1OC)C(C)N(C(=O)[C@@H](NC(=O)c1ccccc1)C(C)C)CC2 (stereo partly specified)	i	i	i	i	i	i
Cc1cc(C)nc(N(C#N)CCOc2ccc(Cl)cc2)n1	i	i	i	i	i	i
COc1ccc(OCC(=O)Nc2c3c(nn2-c2ccc(OC)cc2)CS(=O)(=O)C3)cc1	i	i	i	i	i	i
N#CC1(NC(=O)COc2ccc(S(=O)(=O)N3CCCC3)cc2[N+](=O)[O-])CCCCC1	i	i	i	i	i	i
C/C(=N\NC(=O)c1cc(Cl)ccc1O)c1ccc(Br)s1	i	103.2	i	i	i	i
CCOc1ccc(OCc2cccc(C(=O)N3CCCC3)c2)cc1	i	i	i	i	i	i
Cc1ccc(Nc2nc(-c3ccncc3)cs2)cc1	70.0	nt	i	nt	i	i

Bioassay records deposited in PubChem BioAssay by several laboratories.
